Test results taken from ChEMBL document CHEMBL4316604, “Discovery of Isaindigotone Derivatives as Novel Bloom's Syndrome Protein (BLM) Helicase Inhibitors That Disrupt the BLM/DNA Interactions and Regulate the Homologous Recombination Repair” (J Med Chem, 2019).
Calls of active or inactive are those of the source. The calls are words filed in the database; no cut-off is given here.

How the values were obtained:
[1] = target: T1, RecQ-like DNA helicase BLM (Homo sapiens, UniProt P54132); assay: Inhibition of 5'-biotin labeled duplex forked-DNA binding to BLM (unknown origin) assessed as increase in unbound DNA levels after 1 hr by ELISA
Method in brief: (§1)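 Biotinylated forked DNA (50 nM) immobilised on streptavidin plates overnight at 4 °C. BLM or mutant (100 nM final) premixed with serially halved ligand in 3% BSA blocking buffer, ≤1% DMSO, 1 h on ice. Applied to the blocked plate for 1 h at 37 °C. Bound BLM detected with anti-BLM and HRP secondary, TMB, A450; Hill fit.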

[2] = target: T1, RecQ-like DNA helicase BLM; assay: Inhibition of His-tagged BLM (unknown origin) expressed in Escherichia coli BL21 (DE3) assessed as reduction in BLM helicase unwinding activity at 10 uM using 5'-biotin labeled forked-DNA as substrate after 1 hr by PAGE analysis
Method in brief: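 BLM642-1296 (His-tagged, E. coli BL21(DE3)) preincubated with ligand (1.0, 10, 50 μM; ≤1% DMSO) for 1 h at 4 °C. Reaction: 8 nM annealed 5′-biotin duplex forked DNA, 32 nM BLM, 2 mM ATP, 0.1% BSA, 1 h.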

[3] = system: HCT-116; assay: Induction of apoptosis in human HCT116 cells assessed as up-regulation of ATM phosphorylation up to 2 uM after 24 hrs by Western blot analysis
[4] = system: RecQ-like DNA helicase BLM (Homo sapiens), P54132 [Y995A]; assay: Inhibition of His-tagged BLM Y995A mutant (unknown origin) binding to DNA assessed as effect on unbound DNA
Method in brief: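 Truncated His-tagged BLM (residues 642-1296) mutant expressed in E. coli BL21(DE3). ELISA with 5′-biotin forked DNA (50 nM) immobilized on streptavidin plates at 4 °C overnight. BLM at 100 nM final was premixed with half-diluted compound (≤1% DMSO) on ice for 1 h, then added at 37 °C for 1 h. Bound BLM was detected with anti-BLM/HRP-TMB at A450; curves were Hill-fitted.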

[5] = system: HCT-116; assay: Chemosensitization activity in human HCT116 cells assessed as cisplatin-induced antiproliferative activity at 1.25 uM in presence of cisplatin after 24 hrs by MTT assay (reference value: 15.4%); format: functional
[6] = target: T1, RecQ-like DNA helicase BLM; assay: Inhibition of BLM in human HCT116 cells assessed as induction of HRR up-regulation at 1 uM after 24 hrs by GFP-based flow cytometry relative to untreated control; format: cell-based
Method in brief: (§2)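 HCT116 cells (2×10^5) co-transfected with DR-GFP HRR reporter and I-SceI plasmid; 24 h later treated with 0–2 μM ligand (reference 0–50 μM); BLM siRNA knockdown where stated. GFP-positive cells counted by flow cytometry and normalised to untreated; triplicate, mean ± SD.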

[7] = target: T1, RecQ-like DNA helicase BLM; assay: Inhibition of His-tagged BLM (unknown origin) expressed in Escherichia coli BL21 (DE3) assessed as reduction in BLM helicase unwinding activity using 5'-biotin labeled forked-DNA as substrate after 1 hr by PAGE analysis
[8] = system: RecQ-like DNA helicase BLM (Homo sapiens), P54132 [H996A]; assay: Inhibition of His-tagged BLM H996A mutant (unknown origin) binding to DNA assessed as effect on unbound DNA; method in brief: as §1
[9] = target: T1, RecQ-like DNA helicase BLM; assay: Inhibition of BLM (unknown origin) assessed as increase in RAD51-ssDNA filaments up to 5 uM after 24 hrs by ELISA based DNA exchange activity assay
[10] = system: DNA; assay: Binding affinity to DNA (unknown origin) up to 2 molar ratio by ITC; format: nucleic-acid assay
Method in brief: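 ITC at 25 °C in 2 mM MgCl2, 10 mM KH2PO4, pH 7.5: ligand (0.6 mM, syringe) titrated in 10 μL injections, 300 s apart, into BLM642-1296 wild-type or point mutant, or DNA (0.04 mM, cell). His-tagged BLM from E. coli BL21(DE3), induced with […] at 16 °C for 24 h. Heats integrated, fitted to 1:1 model for KD.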

[11] = target: T1, RecQ-like DNA helicase BLM; assay: Inhibition of BLM in human HCT116 cells assessed as induction of HRR up-regulation after 24 hrs by GFP-based flow cytometry; format: cell-based; method in brief: as §2

T1 sequence (P54132 whole entry): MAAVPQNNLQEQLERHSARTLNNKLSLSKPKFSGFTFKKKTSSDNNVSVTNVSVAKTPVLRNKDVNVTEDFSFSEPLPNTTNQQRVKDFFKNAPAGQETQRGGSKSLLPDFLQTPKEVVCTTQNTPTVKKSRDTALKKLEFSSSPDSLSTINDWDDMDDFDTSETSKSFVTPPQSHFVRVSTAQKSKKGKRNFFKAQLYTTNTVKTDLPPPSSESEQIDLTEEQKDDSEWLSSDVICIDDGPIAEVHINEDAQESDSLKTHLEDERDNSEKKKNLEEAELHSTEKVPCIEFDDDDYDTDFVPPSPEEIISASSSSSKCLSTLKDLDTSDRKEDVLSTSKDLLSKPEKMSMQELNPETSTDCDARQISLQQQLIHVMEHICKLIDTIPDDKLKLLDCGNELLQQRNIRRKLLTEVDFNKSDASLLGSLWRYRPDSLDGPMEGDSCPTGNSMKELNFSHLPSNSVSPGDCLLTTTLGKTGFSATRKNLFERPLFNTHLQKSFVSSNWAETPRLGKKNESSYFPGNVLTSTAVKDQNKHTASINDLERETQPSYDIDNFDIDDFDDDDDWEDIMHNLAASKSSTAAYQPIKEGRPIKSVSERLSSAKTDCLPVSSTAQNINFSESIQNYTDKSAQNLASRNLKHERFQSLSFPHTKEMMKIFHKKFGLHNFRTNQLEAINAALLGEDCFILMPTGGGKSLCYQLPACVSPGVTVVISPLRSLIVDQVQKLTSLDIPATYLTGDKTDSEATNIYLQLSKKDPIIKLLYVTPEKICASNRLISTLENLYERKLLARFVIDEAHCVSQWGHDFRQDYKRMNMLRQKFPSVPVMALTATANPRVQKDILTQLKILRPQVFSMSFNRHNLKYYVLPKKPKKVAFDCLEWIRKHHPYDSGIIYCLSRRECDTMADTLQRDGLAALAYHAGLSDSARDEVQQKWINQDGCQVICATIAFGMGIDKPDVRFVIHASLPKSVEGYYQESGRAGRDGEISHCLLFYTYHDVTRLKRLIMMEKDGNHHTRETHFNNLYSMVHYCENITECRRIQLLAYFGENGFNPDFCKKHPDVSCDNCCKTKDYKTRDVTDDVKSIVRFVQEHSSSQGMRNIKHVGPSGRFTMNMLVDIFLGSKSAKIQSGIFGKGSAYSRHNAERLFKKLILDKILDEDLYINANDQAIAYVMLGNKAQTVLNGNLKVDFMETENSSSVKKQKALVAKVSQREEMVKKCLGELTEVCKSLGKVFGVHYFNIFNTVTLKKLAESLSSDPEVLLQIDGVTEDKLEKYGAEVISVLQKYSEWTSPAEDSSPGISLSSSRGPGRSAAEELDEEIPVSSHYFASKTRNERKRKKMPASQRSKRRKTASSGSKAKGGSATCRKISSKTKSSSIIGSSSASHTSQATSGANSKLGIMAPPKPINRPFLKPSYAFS
Chain of RecQ-like DNA helicase BLM (Homo sapiens), P54132 [H996A] (P54132 whole entry H996A): as the sequence (P54132 whole entry) above, with H996A counted along it
Chain of RecQ-like DNA helicase BLM (Homo sapiens), P54132 [Y995A] (P54132 whole entry Y995A, the tested form may be a part): as the sequence (P54132 whole entry) above, with Y995A counted along it

IC50 [1]: 3.95 µM | inhibition [1]: Dose-dependent effect | inhibition [2]: Active | inhibition [4]: inactive | fold change (FC) [6]: < 3 | IC50 [7]: 0.95 µM | inhibition [8]: inactive | inhibition [9]: Dose-dependent effect | Activity [10]: inactive | inhibition [11]: Dose-dependent effect
Compound: CCN(CC)CCCNc1cc2nc3n(c(=O)c2cc1F)CC/C3=C\c1ccc(C(C)C)cc1
Activity [3]: Active | Activity [5]: 71.2%
